{"source": "paper PMC6868502", "about": "(Journal of natural products, 2018)", "key": {"Caco-2 cell line": {"tested_on": "Caco-2 cell line", "test": "Caco-2 permeability", "type": "in vitro ADME"}, "[1]": {"tested_on": "NPC1 protein in GM18453 fibroblasts", "test": "NPC1 protein expression, Western blot after endoglycosidase H treatment", "type": "cell-based, human", "conditions": "48 hours; for levels of the 250 kDa NPC1 isoform: SAHA 5 μM or GEX1A 50 nM"}, "[2]": {"tested_on": "GM18453 skin fibroblast cell line (I1061T mutation on both alleles of NPC1)", "test": "Filipin staining of unesterified cholesterol in NPC1 mutant fibroblasts", "type": "cell-based, human", "conditions": "GM18453 cells; for concentration at which the lowest filipin area/cell is achieved: dose range 1 nM to 5 μM; for concentration giving significant rescue of cholesterol accumulation (as low as): filipin fluorescence images"}, "[3]": {"test": "Liver microsome stability", "type": "in vitro ADME"}, "histone acetylation": {"tested_on": "histone acetylation", "conditions": "cited from earlier work"}, "[4]": {"tested_on": "NPC1 protein in GM18453 fibroblasts", "test": "NPC1 protein expression, Western blot after peptide:N-glycosidase F treatment", "type": "cell-based, human", "conditions": "48 hours", "summary_of_the_method": "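NPC1-mutant GM18453 fibroblasts exposed for 48 h at 37°C, 5% CO2 to test compound (50 nM), SAHA (5 μM) or 0.1% v/v DMSO, then lysed in RIPA with protease inhibitors. Lysate (25 μg) digested with PNGase F (1000 U) in SDS, DTT and Tris-HCl pH 8, overnight (~18 h) at 37°C. Immunoblot with rabbit anti-NPC1, ECL on film. Densitometry normalised to actin, relative to DMSO; four independent experiments; SD; t-test.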"}, "Plasma protein binding": {"test": "Plasma protein binding", "type": "in vitro ADME"}, "Aqueous solubility": {"test": "Aqueous solubility", "type": "physicochemical"}, "Pharmacokinetics in mice": {"test": "Pharmacokinetics in mice", "type": "in vivo", "conditions": "mice dosed at 2 mg/kg"}, "[5]": {"tested_on": "low-density lipoprotein (LDL) receptor", "conditions": "ref 5; cited from earlier work"}, "[6]": {"tested_on": "GM18407 fibroblast cell line (NPC1 R404Q, M1142T)", "conditions": "GM18407 cells; cited from earlier work"}, "[7]": {"tested_on": "GM18453 skin fibroblast cell line (I1061T mutation on both alleles of NPC1)", "conditions": "several NPC1 mutant cell lines, including GM18453; cited from earlier work"}, "[8]": {"tested_on": "GM18407 fibroblast cell line (NPC1 R404Q, M1142T)", "test": "Filipin staining of cholesterol accumulation in GM18407 fibroblasts", "type": "cell-based, human", "conditions": "GM18407 cells, even at high concentrations"}}, "note": "Read-outs that look alike come from different tables or passages of the source.", "data": [{"compound": "CO[C@H]([C@@H](C)[C@H]1O[C@]1(C)C[C@H](C)/C=C/C=C(\\C)[C@H]1O[C@@H](CC(=O)O)CC[C@@H]1C)[C@@H](C)O", "note": "[Compound 1, GEX1A]", "values": [{"measurement": "permeability", "setting": "Caco-2 cell line; Caco-2", "value": "reasonably permeable"}, {"measurement": "efflux", "setting": "Caco-2 cell line; Caco-2 cell line", "value": "no evidence of efflux"}, {"measurement": "expression of the 180 kDa NPC1 species", "setting": "[1]; GEX1A 50 nM, vs DMSO", "value": "increases the expression of the 180 kDa species"}, {"measurement": "levels of the 250 kDa NPC1 isoform", "setting": "[1]; vs DMSO", "value": "did not cause a significant increase"}, {"measurement": "effects on cell and nuclei shape (cellular toxicity)", "setting": "[2]; 5 μM", "value": "detrimental effects on cell and nuclei shape"}, {"measurement": "concentration at which the lowest filipin area/cell is achieved", "setting": "[2]; 48 hours", "value": 50, "unit": "nM"}, {"measurement": "concentration giving significant rescue of cholesterol accumulation (as low as)", "setting": "[2]; 48 hours", "value": 50, "unit": "nM"}, {"measurement": "stability in liver microsomes", "setting": "[3]", "value": "quite stable"}, {"measurement": "effect on histone acetylation", "setting": "histone acetylation; ref 5", "value": "does not affect histone acetylation"}, {"measurement": "effect on histone acetylation", "setting": "histone acetylation; ref 32", "value": "no effect on histone acetylation"}, {"measurement": "expression of the highly glycosylated 180 kDa NPC1 isoform", "setting": "[4]; GEX1A 50 nM, PNGase F experiment", "value": "clear increase"}, {"measurement": "level of NPC1 protein expression including both the 250 and 120 kDa isoforms", "setting": "[4]; GEX1A 50 nM, PNGase F, vs DMSO", "value": "significant increase"}, {"measurement": "plasma protein binding profile", "setting": "Plasma protein binding", "value": "excellent plasma protein binding profile"}, {"measurement": "aqueous solubility", "setting": "Aqueous solubility", "value": "exceptional aqueous solubility"}, {"measurement": "half-life", "setting": "Pharmacokinetics in mice", "value": "long half-life"}, {"measurement": "expression of the LDL receptor", "setting": "[5]", "value": "increased expression"}]}, {"compound": "COC(=O)C[C@H]1CC[C@H](C)[C@@H](/C(C)=C/C=C/[C@@H](C)C[C@@]2(C)O[C@@H]2[C@H](C)[C@@H](OC)[C@@H](C)O)O1", "note": "[Compound 2, Methyl 2-((2R,5S,6S)-6-((S,2E,4E)-7-((2R,3R)-3-((2R,3R,4R)-4-hydroxy-3-methoxypentan-2-yl)-2-methyloxiran-2-yl)-6-methylhepta-2,4-dien-2-yl)-5-methyltetrahydro-2H-pyran-2-yl) acetate]", "values": [{"measurement": "concentration at which the lowest filipin area/cell is achieved", "setting": "[2]; 48 hours", "value": 50, "unit": "nM"}, {"measurement": "concentration giving significant rescue of cholesterol accumulation (as low as)", "setting": "[2]; 48 hours", "value": 50, "unit": "nM"}]}, {"compound": "COC(=O)C[C@H]1CC[C@H](C)[C@@H](/C(C)=C/C=C/[C@@H](C)C[C@@]2(C)O[C@@H]2[C@H](C)[C@@H](OC)[C@@H](C)OC(C)=O)O1", "note": "[Compound 3, Methyl 2-((2R,5S,6S)-6-((S,2E,4E)-7-((2R,3R)-3-((2R,3R,4R)-4-acetoxy-3-methoxypentan-2-yl)-2-methyloxiran-2-yl)-6-methylhepta-2,4-dien-2-yl)-5-methyltetrahydro-2H-pyran-2-yl) acetate]", "values": [{"measurement": "concentration at which the lowest filipin area/cell is achieved", "setting": "[2]; 48 hours", "value": 50, "unit": "nM"}, {"measurement": "concentration giving significant rescue of cholesterol accumulation (as low as)", "setting": "[2]; 48 hours", "value": 50, "unit": "nM"}]}, {"compound": "COC(=O)C[C@H]1CC[C@H](C)[C@@H](/C(C)=C/C=C/[C@@H](C)C[C@@]2(C)O[C@@H]2[C@H](C)[C@@H](OC)C(C)=O)O1", "note": "[Compound 4, Methyl 2-((2R,5S,6S)-6-((S,2E,4E)-7-((2R,3R)-3-((2S,3R)-3-methoxy-4-oxopentan-2-yl)-2-methyloxiran-2-yl)-6-methylhepta-2,4-dien-2-yl)-5-methyltetrahydro-2H-pyran-2-yl)acetate]", "values": [{"measurement": "cholesterol clearance compared to vehicle treatment", "setting": "[2]; 50 nM, 48 hours, filipin", "value": "Some cholesterol clearance"}]}, {"compound": "O=C(CCCCCCC(=O)Nc1ccccc1)NO", "note": "[SAHA, suberoylanilide hydroxamic acid, reference compound]", "values": [{"measurement": "levels of the 250 kDa NPC1 isoform", "setting": "[1]; vs DMSO", "value": "increases the expression of the larger (250 kDa) isoform"}, {"measurement": "increase in the levels of total NPC1 protein", "setting": "[1]; SAHA 5 μM, Endo H, densitometry vs DMSO", "value": "approximately twofold"}, {"measurement": "levels of the 250 kDa NPC1 isoform", "setting": "[4]; SAHA 5 μM, PNGase F experiment, vs DMSO", "value": "moderate increase"}, {"measurement": "effect on lysosomal cholesterol accumulation", "setting": "[6]", "value": "no effect on lysosomal cholesterol accumulation"}, {"measurement": "reversal of cholesterol accumulation in NPC1 mutant cell lines", "setting": "[7]", "value": "effective in reversing cholesterol accumulation"}, {"measurement": "rescue of the disease phenotype (cholesterol accumulation)", "setting": "[8]", "value": "neither SAHA nor compounds 1 – 4 were able to effectively rescue the disease phenotype"}]}]}
